Results from ChEMBL document CHEMBL1125621, “Muscarinic receptor binding and activation of second messengers by substituted N-methyl-N-[4-(1-azacycloalkyl)-2-butynyl]acetamides” (1991).
Calls of active or inactive are those of the source.

Tests used:
[1] = system: A9; experiment: Increase in phosphoinositide (PI) metabolism in A9L-m1 cells at 100 uM.; type: functional, Mus musculus
[2] = molecular target: Muscarinic acetylcholine receptor M3 (Mus musculus) (UniProt Q9ERZ3); experiment: Increase in phosphoinositide (PI) metabolism in A9L-cholinergic receptor, muscarinic 3 expressing cells was measured at 100 uMolar; type: functional; details: 100 uM
Muscarinic acetylcholine receptor M3 (Mus musculus), sequence (Q9ERZ3 whole entry): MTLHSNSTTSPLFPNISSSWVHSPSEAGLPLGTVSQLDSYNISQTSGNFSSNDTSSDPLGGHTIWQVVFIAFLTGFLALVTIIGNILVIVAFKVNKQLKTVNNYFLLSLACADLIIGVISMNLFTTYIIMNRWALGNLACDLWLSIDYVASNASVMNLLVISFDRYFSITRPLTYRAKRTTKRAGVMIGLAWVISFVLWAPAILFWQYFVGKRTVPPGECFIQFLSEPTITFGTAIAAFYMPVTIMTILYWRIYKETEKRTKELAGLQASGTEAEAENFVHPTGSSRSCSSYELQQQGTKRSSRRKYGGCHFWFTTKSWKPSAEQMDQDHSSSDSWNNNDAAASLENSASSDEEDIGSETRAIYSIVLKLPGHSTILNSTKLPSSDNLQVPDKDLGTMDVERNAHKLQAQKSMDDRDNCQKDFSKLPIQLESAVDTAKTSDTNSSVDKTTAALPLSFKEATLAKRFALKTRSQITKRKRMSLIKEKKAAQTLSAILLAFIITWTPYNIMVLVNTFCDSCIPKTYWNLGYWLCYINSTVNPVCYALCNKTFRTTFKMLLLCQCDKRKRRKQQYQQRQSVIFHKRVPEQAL
In short: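 A9L fibroblasts transfected with m3 receptor, grown in DMEM with 10% newborn calf serum. Labeled overnight with [3H]myo-inositol, preincubated 5 min at 37 °C in 10 mM LiCl DMEM-Hepes. Compound at 100 μM final, 30 min at 37 °C. Labeled inositol phosphates extracted by ion exchange. Result expressed as percent of the oxotremorine-M response, duplicate determinations.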

[3] = molecular target: T1, cyclic AMP phosphoprotein (Rattus norvegicus) (UniProt Q712U5); experiment: The percent inhibition of cyclic AMP(cAMP) formation in NG108-15 cells expressed in m40AChR was measured; type: functional, cell-based; details: concentration not given here
T1 sequence (whole entry): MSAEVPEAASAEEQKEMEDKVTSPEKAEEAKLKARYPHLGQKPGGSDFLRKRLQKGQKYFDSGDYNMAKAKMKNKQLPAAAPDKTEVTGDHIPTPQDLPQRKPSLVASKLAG
In short: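 NG108-15 cells expressing m4 receptors; compound at 100 μM. Cyclic AMP inhibition expressed as percent of Oxo-M (100%), average of two or three trials.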

[4] = molecular target: T2, Muscarinic acetylcholine receptor (Rattus norvegicus) (UniProt P08482+P08483+P08485+P08911+P10980); experiment: Evaluated for displacement of [3H]oxotremorine-M binding ([3H]OXO-M) at muscarinic acetylcholine receptor in rat forebrain membranes; type: cell membranes; set-up: concentration or dose not given beside the values; details: Membrane
In short: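 Sprague-Dawley rat forebrain membranes. Incubated with 2.7 nM [3H]Oxo-M in 50 mM NaPO4, 2 mM MgCl2, pH 7.4, 20 min at 37 °C. Filtered on glass fiber presoaked in 0.05% polyethylenimine. Nonspecific binding defined with 1 μM atropine. Single concentration 1 μM, triplicate, averaged over two to five trials. Read-out is percent displacement of specific binding.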

[5] = molecular target: T2, Muscarinic acetylcholine receptor (Rattus norvegicus); experiment: Displacement of [3H]N-methylscopolamine ([3H]NMS) binding at muscarinic acetylcholine receptor in rat cerebral cortical membranes; type: cell membranes; set-up: concentration or dose not given beside the values; details: Membrane
In short: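 Rat (Sprague-Dawley, either sex, 200 g) forebrain membranes, homogenized and washed in 50 mM sodium phosphate pH 7.4. 200-300 μg membrane incubated with 0.5 nM [3H]NMS plus compound (single concentration, 100 μM) in phosphate-buffered saline, 60 min at 37 °C. Filtered on glass fiber, scintillation counted. Nonspecific binding defined with 1 μM atropine. Triplicate. Reported as percent displacement.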

[6] = The percent inhibition of cyclic AMP(cAMP) formation in NG108-15 cells at 100 uM.; details: Mus musculus
[7] = The percent inhibition of cyclic AMP(cAMP) formation in NG108-15 cells expressed in m40AChR was measured; i=inactive (< 2%); details: Mus musculus
[8] = system: A9; experiment: The increase in phosphoinositide (PI) metabolism in A9L-m1 cells was measured at 100 uM; i = inactive; type: functional, cell-based; details: Mus musculus
In short: (§1)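 A9L fibroblasts transfected with m1 or m3 receptor, grown in DMEM with 10% newborn calf serum. Labeled overnight with [³H]myo-inositol, preincubated 5 min at 37 °C in 10 mM LiCl in DMEM-Hepes, then exposed to compound at 100 μM final for 30 min. Inositol phosphates extracted by ion exchange. Result expressed as percent of Oxo-M response; duplicate determinations.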

[9] = molecular target: T2, Muscarinic acetylcholine receptor (Rattus norvegicus); experiment: compound was evaluated for displacement of [3H]N-methylscopolamine ([3H]NMS) binding at muscarinic acetylcholine receptor in rat cerebral cortical membranes; i = inactive (< 1%); type: cell membranes; details: Membrane
In short: (§2)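 Rat cerebral cortical membranes, 200-300 μg per tube, incubated with 0.5 nM [³H]NMS and test compound at a single concentration of 100 μM in phosphate-buffered saline, 60 min at 37 °C. Glass fiber filtration and scintillation counting. Nonspecific binding taken with 1 μM atropine and subtracted. Triplicates; result given as percent displacement of specific binding.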

[10] = system: A9; experiment: The increase in phosphoinositide (PI) metabolism in A9L-m3 cells was measured at 100 uM; i = inactive; type: functional, cell-based; details: Mus musculus; in short: as §1
[11] = molecular target: T2, Muscarinic acetylcholine receptor (Rattus norvegicus); experiment: compound was evaluated for displacement of [3H]oxotremorine-M binding ([3H]OXO-M) at muscarinic acetylcholine receptor in rat forebrain membranes; i = inactive (< 1%); type: cell membranes; details: Membrane
In short: (§3)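 Forebrain membranes from Sprague-Dawley rats, prepared in 50 mM sodium phosphate pH 7.4. Incubated with 2.7 nM [³H]Oxo-M and test compound at a single concentration of 1 μM in 50 mM NaPO₄, 2 mM MgCl₂, pH 7.4, 20 min at 37 °C. Filters presoaked in polyethylenimine; nonspecific binding with 1 μM atropine. Percent displacement, mean of two to five trials.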

[12] = molecular target: T2, Muscarinic acetylcholine receptor (Rattus norvegicus); experiment: Compound was evaluated for displacement of [3H]N-methylscopolamine ([3H]NMS) binding at muscarinic acetylcholine receptor in rat cerebral cortical membranes; type: cell membranes; details: Membrane; in short: as §2
[13] = molecular target: T2, Muscarinic acetylcholine receptor (Rattus norvegicus); experiment: Compound was evaluated for displacement of [3H]oxotremorine-M binding ([3H]OXO-M) at muscarinic acetylcholine receptor in rat forebrain membranes; type: cell membranes; details: Membrane; in short: as §3

Compound | PI turnover [1] | PI turnover [2] | Displacement [4] [%] | Displacement [5] [%] | inhibition [6] [%] | inhibition [7] | further results
CC(=O)N(C)CC#CCN1CCC[C@H]1CF.O=C(O)C(=O)O | 11.1 | 10.6 | 50.5 | 53.8 |  |  | inhibition [3]: 62.4%
CC(=O)N(C)CC#CCN1CCC(F)C1.O=C(O)C(=O)O (centres undefined) | 11.3 | 7.9 | 38.1 | 29 | 8.9 |  | 
COC[C@@H]1CCCN1CC#CCN(C)C(C)=O.O=C(O)C(=O)O | 6.2 | 5.5 |  | 52 | 15.4 |  | 
CC(=O)N(C)CC#CCN1CCC(OC(=O)c2ccccc2)C1.O=C(O)C(=O)O (centres undefined) | 1.4 | 4 | 39.1 | 57.4 |  | inactive | 
CC(=O)N(C)CC#CCN1CCC(CO)CC1.O=C(O)C(=O)O | 8.8 | 16 | 14.7 | 10.2 | 4.8 |  | 
CC(=O)N(C)CC#CCN1CCNCC1.O=C(O)C(=O)O | 18.2 | 12 | 33.8 | 51.2 | 16.8 |  | 
CC(=O)N(C)CC#CCN1CCC(C(=O)O)CC1 |  | 5.2 | 26.8 |  | 17.5 |  | PI turnover [8]: inactive; Displacement [9]: inactive
CC(=O)N(C)CC#CCN1CCC[C@H]1CO.O=C(O)C(=O)O | 5.1 | 4.7 | 25 | 33.1 |  | inactive | 
CC(=O)N(C)CC#CCN1CCC(O)C1.O=C(O)C(=O)O (centres undefined) | 17.1 | 7.4 | 39.9 | 21.5 | 22.5 |  | 
CC(=O)N(C)CC#CCN1CCN(CCO)CC1 |  |  | 22.3 | 9.3 |  | inactive | PI turnover [8]: inactive; PI turnover [10]: inactive
C[N+](C)(C)CCOC(N)=O |  | 86.1 |  |  |  |  | 
CC(=O)N(C)CC#CCN1CCC(OS(C)(=O)=O)C1.O=C(O)C(=O)O (centres undefined) | 10.4 | 17.2 | 25.2 | 20.2 | 38.5 |  | 
CC(=O)N(C)CC#CCN1CCC(CCO)CC1.O=C(O)C(=O)O | 3.3 |  | 11 | 16.3 |  | inactive | 
CCOC(=O)C1CCCN(CC#CCN(C)C(C)=O)C1.O=C(O)C(=O)O (centres undefined) | 6.6 | 12.9 | 31.2 | 39.8 | 23.6 |  | 
CCOC(=O)C1CCCCN1CC#CCN(C)C(C)=O.O=C(O)C(=O)O (centres undefined) | 12.8 | 15.2 | 24.9 | 5.8 | 44.1 |  | 
O=C1CCCN1CC#CCN1CCCC1 |  | 35.6 |  |  |  |  | 
CC(=O)N(C)CC#CCN1CCCCC1CO.O=C(O)C(=O)O (centres undefined) | 7.3 | 12.5 | 20.4 | 31.2 |  | inactive | 
CC(=O)N(C)CC#CCN1CCC(F)CC1 |  |  |  | 18.8 |  |  | 
CC(=O)N(C)CC#CCN1CCC(OS(=O)(=O)c2ccc(C)cc2)C1.O=C(O)C(=O)O (centres undefined) | 23.1 | 23.1 | 64.8 | 51.6 | 83.6 |  | 
CC(=O)N(C)CC#CCN1CCCC(CO)C1 (centres undefined) |  | 2.8 | 22.4 | 45 |  |  | PI turnover [8]: inactive
CCOC(=O)C1CCN(CC#CCN(C)C(C)=O)CC1.O=C(O)C(=O)O | 3.3 | 8.8 | 32.1 | 47.5 |  | inactive | 
CC(=O)N(C)CC#CCN1CCN(C(C)=O)CC1.O=C(O)C(=O)O | 1 | 3.1 |  | 59.2 |  | inactive | Displacement [11]: inactive
CC(=O)N(C)CC#CCN1CCCCC1 |  | 5.6 | 68.9 | 83.4 |  | inactive | PI turnover [8]: inactive
CC(=O)N(C)CC#CCN1CCC1.O=C(O)C(=O)O | 61.3 | 59.8 | 94 | 38 | 95.7 |  | 
CC(=O)N(C)CC#CCN1CCC(O)CC1 |  | 2.6 | 9.2 | 3.8 |  |  | PI turnover [8]: inactive
CC(=O)N(C)CC#CCN1CCC[C@@H]1CO.O=C(O)C(=O)O | 2.6 | 4.8 | 39.7 | 56.2 |  | inactive | 
CC(=O)N(C)CC#CCN1CCCC(O)C1 (centres undefined) |  | 4.9 | 9.1 | 21.7 | 3.4 |  | PI turnover [8]: inactive
CC(=O)N(C)CC#CCN1CCCC1 | 52.5 | 41.6 | 94.7 | 89.4 | 100 |  | 
CC(=O)OC[C@H]1CCCN1CC#CCN(C)C(C)=O |  | 2.6 |  |  |  | inactive | PI turnover [8]: inactive; Displacement [12]: 61.6%; Displacement [13]: 42.1%
CC(=O)N(C)CC#CCN1CCC[C@@H]1CF.O=C(O)C(=O)O | 7.2 | 10.4 | 61.5 | 67.2 | 38.6 |  | 
